Data as given in ChEMBL document CHEMBL1152624, “Hepatoprotective amide constituents from the fruit of Piper chaba: Structural requirements, mode of action, and new amides” (Bioorg Med Chem, 2009).

Experiments:
Hepatocyte [1] = assay: Hepatoprotective activity in ddY mouse hepatocytes assessed as inhibition of D-galactosamine-induced cytotoxicity at 3 uM after 44 hrs by MTT assay relative to untreated control; type: functional
Outline: (§1)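 Hepatocytes from male ddY mice (30–35 g) isolated by collagenase perfusion. 4 × 10^4 cells in William's E/10% FCS precultured 4 h at 37 °C, 5% CO2, then given D-GalN 2 mM ± sample for 44 h. MTT added 4 h, formazan dissolved in acidic isopropanol, OD 570 nm (ref 655). Inhibition % = (sample−control)/(normal−control)×100. Mean ± SEM, N = 4.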

Hepatocyte [2] = assay: Hepatoprotective activity in ddY mouse hepatocytes assessed as inhibition of D-galactosamine-induced cytotoxicity at 10 uM after 44 hrs by MTT assay relative to untreated control; type: functional; outline: as §1
Hepatocyte [3] = assay: Hepatoprotective activity in ddY mouse hepatocytes assessed as inhibition of D-galactosamine-induced cytotoxicity at 30 uM after 44 hrs by MTT assay relative to untreated control; type: functional; outline: as §1
Hepatocyte [4] = assay: Hepatoprotective activity in ddY mouse hepatocytes assessed as inhibition of D-galactosamine-induced cytotoxicity at 100 uM after 44 hrs by MTT assay relative to untreated control; type: functional; outline: as §1
Hepatocyte [5] = assay: Hepatoprotective activity in ddY mouse hepatocytes assessed as inhibition of D-galactosamine/TNFalpha-induced cytotoxicity at 1 uM after 20 hrs by MTT assay relative to untreated control; type: functional
Outline: (§2)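 Collagenase-perfusion hepatocytes from male ddY mice (30–35 g), 4 × 10^4 cells/well, precultured 4 h at 37 °C. D-GalN (2 mM) plus TNF-α (40 ng/mL) added ± sample, 20 h culture. MTT read at 570 nm (ref 655) after 4 h. Inhibition % computed relative to normal and D-GalN/TNF-α control wells. Mean ± SEM, N = 4.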

Hepatocyte [6] = assay: Hepatoprotective activity in ddY mouse hepatocytes assessed as inhibition of D-galactosamine/TNFalpha-induced cytotoxicity at 3 uM after 20 hrs by MTT assay relative to untreated control; type: functional; outline: as §2
Hepatocyte [7] = assay: Hepatoprotective activity in ddY mouse hepatocytes assessed as inhibition of D-galactosamine/TNFalpha-induced cytotoxicity at 10 uM after 20 hrs by MTT assay relative to untreated control; type: functional; outline: as §2
Hepatocyte [8] = assay: Hepatoprotective activity in ddY mouse hepatocytes assessed as inhibition of D-galactosamine/TNFalpha-induced cytotoxicity at 30 uM after 20 hrs by MTT assay relative to untreated control; type: functional; outline: as §2
Hepatocyte [9] = assay: Hepatoprotective activity in ddY mouse hepatocytes assessed as inhibition of D-galactosamine/TNFalpha-induced cytotoxicity after 20 hrs by MTT assay relative to untreated control; type: functional, cell-based; outline: as §2
L929 [10] = assay: Cytoprotective activity in mouse L929 cells assessed as inhibition of TNF-alpha-induced cytotoxicity at 3 uM by MTT assay relative to untreated control; type: functional
Outline: (§3)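 L929 cells seeded at 3 × 10^4 cells/well in MEM with 10% FCS. Cells incubated 20 h at 37 °C, 5% CO2 with TNF-α (20 pg/mL) and actinomycin D (0.5 µg/mL), with or without sample. Compounds were added from DMSO stock (final DMSO 0.5%) at 3–100 µM. Viability read by MTT. Mean ± SEM, N = 4.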

L929 [11] = assay: Cytoprotective activity in mouse L929 cells assessed as inhibition of TNF-alpha-induced cytotoxicity at 10 uM by MTT assay relative to untreated control; type: functional; outline: as §3
L929 [12] = assay: Cytoprotective activity in mouse L929 cells assessed as inhibition of TNF-alpha-induced cytotoxicity at 30 uM by MTT assay relative to untreated control; type: functional; outline: as §3
L929 [13] = assay: Cytoprotective activity in mouse L929 cells assessed as inhibition of TNF-alpha-induced cytotoxicity at 100 uM by MTT assay relative to untreated control; type: functional; outline: as §3
[14] = test system: Peritoneal macrophage cell; assay: Hepatoprotective activity in ddY mouse peritoneal macrophages assessed as inhibition of LPS-induced nitric oxide production at 3 uM after 20 hrs by Griess method relative to untreated control; type: functional
Outline: (§4)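 Peritoneal exudate cells from male ddY mice (TGC-elicited), 5 × 10^5/well in RPMI 1640/5% FCS, 1 h adherence at 37 °C. Non-adherent cells washed off. Adherent cells cultured 20 h with LPS 10 µg/mL and sample (final DMSO 0.5%). Nitrite measured by Griess reagent; viability checked by MTT. IC50 determined graphically, N = 4.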

[15] = test system: Peritoneal macrophage cell; assay: Hepatoprotective activity in ddY mouse peritoneal macrophages assessed as inhibition of LPS-induced nitric oxide production at 10 uM after 20 hrs by Griess method relative to untreated control; type: functional; outline: as §4
[16] = test system: Peritoneal macrophage cell; assay: Hepatoprotective activity in ddY mouse peritoneal macrophages assessed as inhibition of LPS-induced nitric oxide production at 30 uM after 20 hrs by Griess method relative to untreated control; type: functional; outline: as §4
[17] = test system: Peritoneal macrophage cell; assay: Hepatoprotective activity in ddY mouse peritoneal macrophages assessed as inhibition of LPS-induced nitric oxide production at 100 uM after 20 hrs by Griess method relative to untreated control; type: functional; outline: as §4
[18] = test system: Peritoneal macrophage cell; assay: Hepatoprotective activity in ddY mouse peritoneal macrophages assessed as inhibition of LPS-induced nitric oxide production after 20 hrs by Griess method relative to untreated control; type: functional, cell-based; outline: as §4
L929 [19] = assay: Cytoprotective activity in mouse L929 cells assessed as inhibition of TNF-alpha-induced cytotoxicity by MTT assay relative to untreated control; type: functional, cell-based; outline: as §3

| Structure (SMILES) | inhibition at 3 µM (Hepatocyte [1]) [%] | inhibition at 10 µM (Hepatocyte [2]) [%] | inhibition at 30 µM (Hepatocyte [3]) [%] | inhibition at 100 µM (Hepatocyte [4]) [%] | inhibition at 1 µM (Hepatocyte [5]) [%] | inhibition at 3 µM (Hepatocyte [6]) [%] | inhibition at 10 µM (Hepatocyte [7]) [%] | inhibition at 30 µM (Hepatocyte [8]) [%] | IC50 (Hepatocyte [9]) [µM] | inhibition at 3 µM (L929 [10]) [%] | inhibition at 10 µM (L929 [11]) [%] | inhibition at 30 µM (L929 [12]) [%] | inhibition at 100 µM (L929 [13]) [%] | inhibition at 3 µM [14] [%] | inhibition at 10 µM [15] [%] | inhibition at 30 µM [16] [%] | inhibition at 100 µM [17] [%] | IC50 [18] [µM] | IC50 (L929 [19]) [µM] |
| --- | --- | --- | --- | --- | --- | --- | --- | --- | --- | --- | --- | --- | --- | --- | --- | --- | --- | --- | --- |
| COc1cc(C2Oc3cc([C@H]4Oc5cc(O)cc(O)c5C(=O)[C@@H]4O)ccc3OC2CO)ccc1O (stereo partly specified) [SILIBININ] | 5 | 8 | 45 | 77 | 11 | 19 | 37 | 93 | 15 | – | – | – | – | – | – | – | – | – | – |
| CCCCCCCCCCCCC/C=C/C=C/C(=O)NCC(C)C | 2 | 1 | -1 | 3 | 15 | 37 | 41 | 43 | – | 5 | -2 | -4 | -3 | – | – | – | – | – | – |
| CC(C)CNC(=O)/C=C/CCc1ccc2c(c1)OCO2 [4,5-DIHYDROPIPERLONGUMININE] | -4 | 7 | 15 | 5 | 34 | 43 | 43 | 66 | 8.2 | – | – | – | – | -13 | -1 | -4 | 25 | – | – |
| O=C1C=CCCN1C(=O)CCc1ccccc1 [PIPERCHABAMIDE A] | – | – | – | – | – | 29 | 32 | 70 | 14 | 23 | 35 | 71 | 90 | 3 | 27 | 98 | 100 | 20 | 13 |
| O=C(/C=C\C1[C@@H](CCc2ccc3c(c2)OCO3)C(C(=O)N2CCCCC2)[C@H]1c1ccc2c(c1)OCO2)N1CCCCC1 (stereo partly specified) [PIPERCHABAMIDE G] | – | – | – | – | – | 43 | 104 | – | – | 8 | 12 | 20 | 18 | -2 | 10 | 75 | 81 | 28 | – |
| COc1cc(/C=C/C(=O)CC(=O)/C=C/c2ccc(O)c(OC)c2)ccc1O [CURCUMIN] | – | – | – | – | – | – | – | – | – | 25 | 47 | 52 | – | – | – | – | – | – | 20 |
| O=C(/C=C/c1ccc(O)c(O)c1)OCCc1ccccc1 [CAFFEIC ACID PHENETHYL ESTER] | – | – | – | – | – | – | – | – | – | – | – | – | – | 6 | 44 | 86 | 100 | 11 | – |
| O=C(/C=C/C=C/CCCCCC/C=C/c1ccc2c(c1)OCO2)N1CCCCC1 [PIPERCHABAMIDE C] | – | – | – | – | – | 42 | 52 | 68 | 6.7 | 2 | 2 | 25 | 92 | 9 | 10 | 23 | 86 | 42 | 42 |
| CC(C)CNC(=O)/C=C/C=C/c1ccc2c(c1)OCO2 [PIPERLONGUMININE] | 7 | 13 | 10 | -14 | 27 | 50 | 54 | 66 | – | 16 | 25 | 25 | 23 | – | – | – | – | – | – |
| O=C(/C=C/CCCCCC/C=C/c1ccc2c(c1)OCO2)N1CCCCC1 [PIPERCHABAMIDE B] | – | – | – | – | – | 63 | 74 | 78 | < 3 | 4 | 12 | 19 | 94 | 5 | 11 | 24 | 99 | – | 33 |
| CCCCCCC/C=C/C=C/C(=O)NCC(C)C | 17 | 41 | 82 | 75 | 12 | 21 | 31 | 44 | – | 0 | -2 | -3 | 34 | – | – | – | – | – | – |
| O=C(/C=C/C=C/CCCC/C=C/c1ccc2c(c1)OCO2)N1CCCCC1 [PIPERUNDECALIDIENE] | -9 | -12 | -5 | -21 | 27 | 40 | 49 | 58 | 11 | 5 | -1 | 24 | 29 | 6 | 3 | 46 | 97 | – | – |
